# Most compounds without a hit are left out; they make up all but 3.7% or so of the library.
# OX1R antag-1 = human HCRTR1 antagonism. CHO/OX1R cells, Fluo-8 calcium fluorescence, orexin A. inhibition, % at 5 µM. actives 0.43% (n = 330,000). AID 434989;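 active = inhibition above its plate's threshold, mean inhibition of all tested compounds on the plate plus 3 SD, cut at about 37% in these data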;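 note: 0% = orexin A challenge wells and 100% = SB-334867-A antagonist wells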
# Target sequence (O43613 whole entry, looked up): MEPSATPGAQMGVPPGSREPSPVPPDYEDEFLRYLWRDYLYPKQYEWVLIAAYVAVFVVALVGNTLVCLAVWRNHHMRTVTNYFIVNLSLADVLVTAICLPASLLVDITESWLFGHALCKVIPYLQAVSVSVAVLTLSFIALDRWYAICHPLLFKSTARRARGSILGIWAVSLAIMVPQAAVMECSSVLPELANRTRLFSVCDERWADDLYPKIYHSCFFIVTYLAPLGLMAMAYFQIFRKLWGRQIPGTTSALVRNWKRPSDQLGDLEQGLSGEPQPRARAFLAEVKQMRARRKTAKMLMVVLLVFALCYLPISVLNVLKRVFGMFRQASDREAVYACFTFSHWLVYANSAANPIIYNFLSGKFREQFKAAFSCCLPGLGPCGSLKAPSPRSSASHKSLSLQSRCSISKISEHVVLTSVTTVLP
# EP2 antag = blocks the human prostaglandin E2 receptor EP2 | actives 0.52% (n = 260,000) | inhibition, % at 25 µM | C6 glioma cells expressing human EP2, cAMP TR-FRET; cells stimulated with saturating PGE2 | P43116;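 active = percent inhibition above 40 after rounding to a whole number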;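 note: rat C6 glioma host cells with rolipram phosphodiesterase inhibitor present; the protocol text gives 20 µM as final concentration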
# CHO parental Ca = signal in parental CHO cells, OX1R antagonist counter-screen | inhibition, % at 5.6 µM | actives 0.63% (n = 330,000) | parental CHO-K1, ATP-induced calcium, Fluo-8 fluorescence | AID 463079;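 active = inhibition above that plate's mean sample inhibition plus 3 SD, cut at about 26% in these data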;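 note: 0% = ATP-challenged DMSO wells and 100% = DMSO wells without ATP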
#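 Test system: untransfected parental CHO cell line. Compound: one dose, 5.6 µM nominal. Detection: intracellular calcium via Fluo-8 no-wash fluorescent dye. Measure: % inhibition. Benchmarks: ATP-challenged DMSO wells low, unchallenged DMSO wells high.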
# EP2 mod = modulators of human EP2 prostaglandin E2 receptor. actives 0.83% (n = 260,000). induction, % at 25 µM. EP2-expressing cells, cAMP HTRF FRET, PGE2 co-stimulation;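 active = compounds whose cAMP rise, as percent of the full-agonist control response, exceeds 60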;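 note: rat C6 glioma line stably carrying human EP2 under a CMV promoter; the protocol text gives 20 µM as final concentration; 100% = response of wells given 1 µM PGE2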
# GPR7 antagonist = blocks human GPR7 receptor signaling | P48145 | AID 1861 | GPR7-expressing cells, fluorescence antagonist assay | actives 1.1% (n = 290,000) | inhibition, % at 4.4 µM; in the data active = inhibition above about 16%, passing the limit was not always enough;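 note: cells stimulated with the agonist NPW; 0% = agonist with vehicle and 100% = vehicle without agonist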
# OX1R antag-2 = antagonists of human orexin 1 receptor (OX1R); inhibition, % at 6.6 µM; actives 1.8% (n = 330,000); OX1R-expressing cells, FRET antagonist read-out; in the data active = inhibition mostly above about 38%, no sharp cut-off; inactive = mostly below about 40%;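 note: 0% = agonist challenge alone and 100% = reference antagonist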
# OX1R Ca confirm = OX1R (human) antagonism, confirmed; inhibition, % at 5 µM; CHO/OX1R cells, orexin A calcium Fluo-8 fluorescence; actives 38% (n = 1,100); AID 492963; shares compounds with OX1R antag-1; in the data active = inhibition above about 29%;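 note: 0% = agonist challenge alone and 100% = reference antagonist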
# CHO Ca counter = signal in parental CHO cells, OX1R antagonist counter-screen. shares compounds with OX1R antag-1. parental CHO-K1, ATP-induced calcium, Fluo-8 fluorescence. inhibition, % at 5.6 µM. actives 9.3% (n = 1,100);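 active = inhibition above a per-plate limit, the mean inhibition of that plate's test compounds plus 3 SD, cut at about 25% in these data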;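 note: 0% = ATP challenge with DMSO and 100% = DMSO without ATP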
# OX1R HTRF confirm = confirmation of human orexin 1 receptor antagonists, HTRF format; shares compounds with OX1R antag-2; OX1R-expressing cells, HTRF antagonist assay; inhibition, % at 6.6 µM; actives 49% (n = 1,800); AID 492964; in the data active = inhibition above about 55%;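 note: CHO cells expressing OX1R stimulated with orexin A at about EC80; 0% = agonist challenge alone and 100% = reference antagonist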
# CHO-K1 HTRF cnt = counter-screen: parental CHO-K1 HTRF response; parental CHO-K1 cells, HTRF counterscreen; shares compounds with OX1R antag-2; inhibition, % at 6.6 µM; actives 48% (n = 1,800); AID 493232; in the data active = inhibition above about 17%;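 note: 0% = agonist challenge with vehicle and 100% = vehicle alone without agonist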
# An asterisk follows results filed as active; · = not tested or not shown.
SMILES,OX1R antag-1,EP2 antag,CHO parental Ca,EP2 mod,GPR7 antagonist,OX1R antag-2,OX1R Ca confirm,CHO Ca counter,others
CCNc1nc2c(c(=O)[nH]c(=O)n2C)n1CCCc1ccccc1,26,·,-4,·,-11,5,3,3,
Cc1c(N/N=C(\C#N)C(=O)c2ccc(Cl)cc2)c(=O)n(-c2ccccc2)n1C,16,11,-8,0,-3,5,·,·,
CCn1c2ccccc2c2cc(NC(=O)c3cccc(OC)c3OC)ccc21,64*,6,7,-13,-12,87*,74*,-3,OX1R HTRF confirm=91*;CHO-K1 HTRF cnt=14
COc1ccc(N(CC(=O)N2CCN(c3ccccc3F)CC2)S(=O)(=O)c2ccc(C)cc2)cc1,-8,·,-17,·,-7,22,·,·,
COCCN(Cc1nc2ccccc2c(=O)[nH]1)C(=O)COc1c(C)cc(Cl)cc1C,39*,·,-21,·,·,58*,18,-16,OX1R HTRF confirm=70*;CHO-K1 HTRF cnt=-1
CN(C)c1ccc(/C=C/c2ccc3ccccc3n2)cc1,62*,10,14,-57,6,75*,52*,15,OX1R HTRF confirm=80*;CHO-K1 HTRF cnt=8
Cc1cccc(C2c3[nH]c4ccccc4c3CCN2C(=O)Cc2nc(-c3ccccc3)n[nH]2)n1 (stereo unspecified),41,4,10,-23,8,10,18,-20,
CC(=O)NC12CC3CC(C1)CC(C(=O)N1CCN(S(=O)(=O)c4ccccc4[N+](=O)[O-])CC1)(C3)C2,-23,·,-7,·,·,2,·,·,
CC1(C)Oc2ccc(C#N)cc2[C@@H](N2CCCC2=O)[C@@H]1O,-11,12,-9,-4,3,16,·,·,
Cc1ncc([N+](=O)[O-])n1CCOC(=O)NC(NCc1cccnc1)C(Cl)(Cl)Cl (stereo unspecified),-8,4,-10,-1,-8,17,·,·,
Cc1csc(=NC(=O)c2ccccc2)n1Cc1ccco1,-22,5,-16,38,5,8,·,·,
CC(C)C(C(=O)Nc1cccnc1)N1C(=O)c2ccccc2C1=O (stereo unspecified),-20,3,-6,20,-12,16,·,·,
Cc1ncsc1CCOC(=O)c1ccc(N2CCOCC2)c([N+](=O)[O-])c1,34,7,18,-50,-15,53,13,21,
CN1CCN(C(=O)c2ccccc2NC(=O)c2sc3ccccc3c2Cl)CC1,-36,·,-21,·,-16,18,·,·,
Cc1cccc(-c2cc3nc(-c4ccccc4)cc(N4CCC5(CC4)OCCO5)n3n2)c1,47*,12,-25,6,-6,64*,25,-7,OX1R HTRF confirm=70*;CHO-K1 HTRF cnt=5
Nc1ccc2c(c1Cl)C(=O)c1ccc(N)c(Cl)c1C2=O,·,11,·,-11,0,·,·,·,
O=C(Nc1ccc(S(=O)(=O)N2CCc3ccccc32)cc1)c1ccc2c(c1)OCO2,25,7,19,-38,-2,20,10,8,
Cc1ccc(C2c3[nH]c4ccccc4c3C[C@H]3C(=O)N(c4ccccc4C(=O)NCCCN4CCOCC4)C(=O)N23)cc1 (stereo partly specified),-26,·,-16,·,8,4,·,·,
O=C(O)c1ccc(N2C(=O)CC(SC(=NCc3ccc4c(c3)OCO4)Nc3ccc(F)cc3)C2=O)cc1 (stereo unspecified),32,5,6,-21,6,28,31*,-3,
CCN(CC)c1ccc(/C=C(\C#N)c2ccccn2)cc1,34,13,-7,57,-4,80*,4,-7,OX1R HTRF confirm=90*;CHO-K1 HTRF cnt=9
Cc1sc(NC(=O)Cn2[nH]c(=O)c3ccccc3c2=O)nc1-c1ccccc1,39*,9,-10,-6,-3,74*,43*,-4,OX1R HTRF confirm=76*;CHO-K1 HTRF cnt=0
O=C(NNC(=O)c1sccc1-n1cccc1)Nc1ccccc1,-4,2,2,-6,-5,7,·,·,
COc1ccc(C(=O)CSc2nnc(CCc3ccccc3)n2-c2ccccc2)cc1,1,6,-20,40,1,8,·,·,
CN(CC(=O)Nc1ccc(Cl)c(C(F)(F)F)c1)CC(=O)NC1CCCCC1,38,·,-5,·,·,11,-22,0,

# Screens (PubChem)
